Type in all cases: functional
The subject of experiment [1] is Pseudomonas aeruginosa. As to the kind of experiment: Minimum inhibition concentration in vitro determined against Pseudomona aeruginosa K799/WT. In outline: (§1)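 Agar dilution on brain-heart infusion (BHI) agar with twofold dilutions from a 2000 µg/mL stock, giving final test concentrations of 200-0.005 µg/mL. Organisms were grown overnight in BHI broth at 36 °C, and about 10⁴ organisms were inoculated per plate. Plates were incubated 18 h at 36 °C. MIC was the lowest concentration with no visible growth.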

In experiment [2] the test system is Staphylococcus epidermidis. The experiment in a line: Minimum inhibition concentration in vitro determined against Staphylococcus epidermidis 3519. An outline of the steps: as §1
The test system of a further experiment is Enterococcus faecium. The experiment in a line: Minimum inhibition concentration in vitro determined against Streptococcus faecium ATCC 8043. In outline:
as §1

A further experiment deals with Klebsiella aerogenes. As to the kind of experiment: Minimum inhibition concentration in vitro determined against Enterobacteri aerogenes ATCC 13048. In outline:
as §1

The test system of the next experiment is Acinetobacter. As to the kind of experiment: Minimum inhibition concentration in vitro determined against Acinetobacter sp CMX669. An outline of the steps:
as §1

Experiment [3] concerns Staphylococcus aureus. The experiment in a line: Minimum inhibition concentration in vitro determined against Staphylococcus aureus ATCC 6538P. An outline of the steps:
as §1

Experiment [4] relates to Staphylococcus aureus. As to the kind of experiment: Minimum inhibition concentration in vitro determined against Staphylococcus aureus CMX 686B. An outline of the steps:
as §1

The test system of experiment [5] is Pseudomonas aeruginosa. The experiment in a line: Minimum inhibition concentration in vitro determined against Pseudomona aeruginosa 5007. In outline:
as §1

The test system of the next experiment is Escherichia coli. As to the kind of experiment: Minimum inhibition concentration in vitro determined against Escherichia coli juhl. Conditions: Escherichia coli; read-out: MIC. In outline:
as §1

The test system of a further experiment is Streptococcus pyogenes. The experiment in a line: Minimum inhibition concentration in vitro determined against Streptococcus pyogenes 930. In outline: as §1
The next experiment deals with Klebsiella pneumoniae. The experiment in a line: Minimum inhibition concentration in vitro determined against Klebsiella pneumoniae 8045. An outline of the steps: as §1

This passage reports MIC results from ChEMBL document CHEMBL1122831, “Synthesis and structure-activity relationships of novel arylfluoroquinolone antibacterial agents” (1985).

SMILES strings stand for the structures. In brackets after ≈: the same amount, converted by molar mass.

By MIC is commonly meant the lowest concentration that inhibits growth of the organism. As for `CN1CCN(c2cc3c(cc2F)c(=O)c(C(=O)O)cn3-c2ccccc2)CC1`, the MIC turned out to be 3.1 µg/mL (≈ 8.13 µM) against Pseudomonas aeruginosa [1]; 0.78 µg/mL (≈ 2.05 µM) in [2]; 12.5 µg/mL (≈ 32.8 µM) against Enterococcus faecium; 1.56 µg/mL (≈ 4.09 µM) in the experiment with Klebsiella aerogenes; 1.56 µg/mL (≈ 4.09 µM) in the experiment on Acinetobacter; 0.78 µg/mL (≈ 2.05 µM) against Staphylococcus aureus [3]. Also, the minimal inhibitory concentration (MIC) was 0.78 µg/mL (≈ 2.05 µM) with Staphylococcus aureus [4]; 6.2 µg/mL (≈ 16.3 µM) in the experiment on Pseudomonas aeruginosa [5]; 0.78 µg/mL (≈ 2.05 µM) in the experiment on Escherichia coli; 3.1 µg/mL (≈ 8.13 µM) with Streptococcus pyogenes; 0.2 µg/mL (≈ 0.524 µM) in the experiment on Klebsiella pneumoniae.
With `CC(=O)N1CCN(c2cc3c(cc2F)c(=O)c(C(=O)O)cn3-c2ccc(F)cc2)CC1`, the MIC is 12.5 µg/mL (≈ 29.2 µM) in the experiment with Pseudomonas aeruginosa [1]; 0.78 µg/mL (≈ 1.82 µM) in experiment [2]; 3.1 µg/mL (≈ 7.25 µM) with Enterococcus faecium; 3.1 µg/mL (≈ 7.25 µM) with Klebsiella aerogenes; 12.5 µg/mL (≈ 29.2 µM) in the experiment on Acinetobacter; 0.2 µg/mL (≈ 0.468 µM) against Staphylococcus aureus [3]. Besides, the MIC in the experiment with Staphylococcus aureus [4] was found to be 0.2 µg/mL (≈ 0.468 µM); with Pseudomonas aeruginosa [5], 12.5 µg/mL (≈ 29.2 µM); with Escherichia coli, 1.56 µg/mL (≈ 3.65 µM); against Streptococcus pyogenes, 1.56 µg/mL (≈ 3.65 µM); against Klebsiella pneumoniae it was 1.56 µg/mL (≈ 3.65 µM).
Consider `CC(C)N(C)c1cc2c(cc1F)c(=O)c(C(=O)O)cn2-c1ccc(F)cc1`, for which the minimal inhibitory concentration (MIC) against Pseudomonas aeruginosa [1] stood at 50 µg/mL (≈ 134 µM); in [2], 1.56 µg/mL (≈ 4.19 µM); in the experiment with Enterococcus faecium, 12.5 µg/mL (≈ 33.6 µM); in the experiment on Klebsiella aerogenes it was 6.2 µg/mL (≈ 16.7 µM); in the experiment with Acinetobacter, 12.5 µg/mL (≈ 33.6 µM); against Staphylococcus aureus [3], 0.78 µg/mL (≈ 2.09 µM). The MIC with Staphylococcus aureus [4] turned out to be 0.78 µg/mL (≈ 2.09 µM); with Pseudomonas aeruginosa [5], 100 µg/mL (≈ 269 µM); in the experiment with Escherichia coli, 6.2 µg/mL (≈ 16.7 µM); in the experiment with Streptococcus pyogenes, 12.5 µg/mL (≈ 33.6 µM); in the experiment on Klebsiella pneumoniae, 3.1 µg/mL (≈ 8.33 µM).
As to `O=C(O)c1cn(-c2ccc(F)cc2)c2cc(N3CCCCC3)c(F)cc2c1=O`, the MIC in the experiment with Pseudomonas aeruginosa [1] stood at 6.2 µg/mL (≈ 16.1 µM); in [2], 0.39 µg/mL (≈ 1.01 µM); against Enterococcus faecium, 3.1 µg/mL (≈ 8.06 µM); in the experiment on Klebsiella aerogenes, 3.1 µg/mL (≈ 8.06 µM); in the experiment on Acinetobacter it was 1.56 µg/mL (≈ 4.06 µM); in the experiment on Staphylococcus aureus [3], 0.2 µg/mL (≈ 0.52 µM). The MIC against Staphylococcus aureus [4] amounted to 0.2 µg/mL (≈ 0.52 µM); against Pseudomonas aeruginosa [5], 6.2 µg/mL (≈ 16.1 µM); in the experiment on Escherichia coli, 1.56 µg/mL (≈ 4.06 µM); in the experiment on Streptococcus pyogenes it was 1.56 µg/mL (≈ 4.06 µM); against Klebsiella pneumoniae it was 1.56 µg/mL (≈ 4.06 µM).
Take `O=C(O)c1cn(-c2ccc(F)cc2)c2cc(N3CCC(O)CC3)c(F)cc2c1=O`: the MIC was 3.1 µg/mL (≈ 7.74 µM) with Pseudomonas aeruginosa [1]; 0.39 µg/mL (≈ 0.974 µM) in [2]; 1.56 µg/mL (≈ 3.9 µM) with Enterococcus faecium; 1.56 µg/mL (≈ 3.9 µM) with Klebsiella aerogenes; 1.56 µg/mL (≈ 3.9 µM) with Acinetobacter; 0.1 µg/mL (≈ 0.25 µM) in the experiment with Staphylococcus aureus [3]. Besides, the MIC in the experiment with Staphylococcus aureus [4] worked out at 0.1 µg/mL (≈ 0.25 µM); against Pseudomonas aeruginosa [5], 6.2 µg/mL (≈ 15.5 µM); in the experiment on Escherichia coli it was 0.39 µg/mL (≈ 0.974 µM); with Streptococcus pyogenes, 1.56 µg/mL (≈ 3.9 µM); against Klebsiella pneumoniae, 0.39 µg/mL (≈ 0.974 µM).
On to `CN(C)C1CCN(c2cc3c(cc2F)c(=O)c(C(=O)O)cn3-c2ccc(F)cc2)C1` (centres undefined), for which the MIC in the experiment with Pseudomonas aeruginosa [1] turned out to be 12.5 µg/mL (≈ 30.2 µM); in experiment [2], 0.39 µg/mL (≈ 0.943 µM); in the experiment with Enterococcus faecium, 25 µg/mL (≈ 60.5 µM); with Klebsiella aerogenes, 0.78 µg/mL (≈ 1.89 µM); against Acinetobacter it was 0.78 µg/mL (≈ 1.89 µM); with Staphylococcus aureus [3] it was 0.39 µg/mL (≈ 0.943 µM). The MIC came to 0.39 µg/mL (≈ 0.943 µM) in the experiment with Staphylococcus aureus [4]; 25 µg/mL (≈ 60.5 µM) against Pseudomonas aeruginosa [5]; 0.39 µg/mL (≈ 0.943 µM) with Escherichia coli; 3.1 µg/mL (≈ 7.5 µM) against Streptococcus pyogenes; 0.2 µg/mL (≈ 0.484 µM) against Klebsiella pneumoniae.
On to `CN(C)C1CCN(c2cc3c(cc2F)c(=O)c(C(=O)O)cn3-c2ccc(F)cc2)CC1`, for which the MIC was determined as 3.1 µg/mL (≈ 7.25 µM) in the experiment on Pseudomonas aeruginosa [1]; 0.78 µg/mL (≈ 1.82 µM) in experiment [2]; 3.1 µg/mL (≈ 7.25 µM) in the experiment on Enterococcus faecium; 0.78 µg/mL (≈ 1.82 µM) with Klebsiella aerogenes; 0.78 µg/mL (≈ 1.82 µM) with Acinetobacter; 0.39 µg/mL (≈ 0.912 µM) against Staphylococcus aureus [3]. Besides, the MIC is 0.39 µg/mL (≈ 0.912 µM) with Staphylococcus aureus [4]; 3.1 µg/mL (≈ 7.25 µM) with Pseudomonas aeruginosa [5]; 0.39 µg/mL (≈ 0.912 µM) with Escherichia coli; 1.56 µg/mL (≈ 3.65 µM) against Streptococcus pyogenes; 0.39 µg/mL (≈ 0.912 µM) against Klebsiella pneumoniae.
Turning to `CN1CCN(c2cc3c(cc2F)c(=O)c(C(=O)O)cn3-c2ccc(Br)cc2)CC1`, the MIC against Pseudomonas aeruginosa [1] was 25 µg/mL (≈ 54.3 µM); in experiment [2] it was 3.1 µg/mL (≈ 6.73 µM); with Enterococcus faecium, 100 µg/mL (≈ 217 µM); against Klebsiella aerogenes it was 12.5 µg/mL (≈ 27.2 µM); against Acinetobacter, 12.5 µg/mL (≈ 27.2 µM); against Staphylococcus aureus [3] it was 3.1 µg/mL (≈ 6.73 µM). The MIC is 3.1 µg/mL (≈ 6.73 µM) in the experiment with Staphylococcus aureus [4]; 50 µg/mL (≈ 109 µM) with Pseudomonas aeruginosa [5]; 6.2 µg/mL (≈ 13.5 µM) with Escherichia coli; 50 µg/mL (≈ 109 µM) against Streptococcus pyogenes; 3.1 µg/mL (≈ 6.73 µM) against Klebsiella pneumoniae.
Take `O=C(O)c1cn(-c2ccc(F)cc2)c2cc(N3CCCC3)c(F)cc2c1=O`: the MIC against Pseudomonas aeruginosa [1] amounted to 1.56 µg/mL (≈ 4.21 µM); in [2] it was 0.2 µg/mL (≈ 0.54 µM); with Enterococcus faecium it was 0.78 µg/mL (≈ 2.11 µM); against Klebsiella aerogenes, 0.78 µg/mL (≈ 2.11 µM); with Acinetobacter it was 0.78 µg/mL (≈ 2.11 µM); against Staphylococcus aureus [3] it was 0.1 µg/mL (≈ 0.27 µM). Besides, the minimal inhibitory concentration (MIC) against Staphylococcus aureus [4] is 0.1 µg/mL (≈ 0.27 µM); with Pseudomonas aeruginosa [5], 1.56 µg/mL (≈ 4.21 µM); in the experiment on Escherichia coli, 0.78 µg/mL (≈ 2.11 µM); against Streptococcus pyogenes, 0.78 µg/mL (≈ 2.11 µM); in the experiment with Klebsiella pneumoniae it was 0.39 µg/mL (≈ 1.05 µM).
Regarding `O=C(O)c1cn(-c2ccccc2)c2cc(N3CCNCC3)c(F)cc2c1=O`, the MIC was 1.56 µg/mL (≈ 4.25 µM) against Pseudomonas aeruginosa [1]; 1.56 µg/mL (≈ 4.25 µM) in experiment [2]; 12.5 µg/mL (≈ 34 µM) in the experiment on Enterococcus faecium; 0.39 µg/mL (≈ 1.06 µM) against Klebsiella aerogenes; 0.78 µg/mL (≈ 2.12 µM) in the experiment on Acinetobacter; 0.39 µg/mL (≈ 1.06 µM) against Staphylococcus aureus [3]. The MIC with Staphylococcus aureus [4] amounted to 0.39 µg/mL (≈ 1.06 µM); in the experiment on Pseudomonas aeruginosa [5], 0.78 µg/mL (≈ 2.12 µM); in the experiment on Escherichia coli, 0.2 µg/mL (≈ 0.544 µM); in the experiment on Streptococcus pyogenes it was 1.56 µg/mL (≈ 4.25 µM).
